Screening results: PubChem BioAssay, Broad Institute
SIRT5 inh: sirtuin-5 (human) deacylase inhibition; Q9NXA8; inhibition, % at 15 µM; Purified SirT5, succinyl-peptide AMC, trypsin-coupled fluorescence; hit rate 1.1% among 330,000; AID 652115; in the data active means inhibition above about 15%; inconclusive means no clear call, values can overlap the other calls
Target sequence (Q9NXA8 whole entry, looked up): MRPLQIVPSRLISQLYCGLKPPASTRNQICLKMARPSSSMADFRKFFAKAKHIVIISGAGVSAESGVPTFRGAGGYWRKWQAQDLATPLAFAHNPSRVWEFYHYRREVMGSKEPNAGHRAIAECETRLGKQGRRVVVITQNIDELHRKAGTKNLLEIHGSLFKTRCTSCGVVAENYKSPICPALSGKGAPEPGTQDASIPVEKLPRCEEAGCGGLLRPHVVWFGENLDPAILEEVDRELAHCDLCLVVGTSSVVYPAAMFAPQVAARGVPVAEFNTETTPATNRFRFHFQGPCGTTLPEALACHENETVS
DENV2 CPE: DENV2-induced cell death inhibition | DENV2-infected cells, cytopathic effect rescue, plate reader | hit rate 1.7% among 350,000 | CPE inhibition, % at 9.99 µM | AID 651640; in the data active means CPE inhibition above about 20%, passing the limit was not always enough; inconclusive means no clear call, values can overlap the other calls; tested in BHK-21 cells;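 further: 0% = median of neutral control wells and 100% = median of positive control wells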
E-selectin induc: E-selectin induction on HUVECs. P16581. HUVEC E-selectin immunofluorescence imaging; normalized: neutral wells 0, TNF-alpha wells 100. activation, % at 7.58 µM. hit rate 0.37% among 260,000. AID 686992;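 active means mean E-selectin-positive cell signal at least 10% of the positive control, reached in at least 60% of replicates, without over 20% cell loss; inconclusive means no rule given, readout overlaps actives, possibly toxicity-flagged; inactive means the rest, including those meeting only one limit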
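Assay system: HUVEC primary endothelial cells. Input: 3,000 HUVEC seeded per well. Doses: one compound dose added by pin transfer. Read-out basis: % PE-positive cells. Benchmarks: TNF-alpha high, DMSO low. Detection: immunofluorescence imaging. Buffer or medium: EGM-2, gelatin.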
Active calls of the source: *; ! = not active in a repeat. The list is not random: actives were taken first. Their share in the collection is about 2.8%.

CCS(=O)(=O)N1CCCCN2[C@@H](CO)[C@@H](c3ccc(C#CC(C)(C)O)cc3)[C@@H]2C1 was read as SIRT5 inh 1, DENV2 CPE 10 and E-selectin induc 0.
C[C@@H]1CCCCO[C@@H](CN(C)C(=O)Nc2cccc3ccccc23)[C@H](C)CN([C@@H](C)CO)C(=O)c2cc(NS(=O)(=O)c3cn(C)cn3)ccc2O1 was read as DENV2 CPE 21* and E-selectin induc 0.
Screening C[C@@H]1CN([C@@H](C)CO)C(=O)c2cc(NC(=O)CCC(F)(F)F)ccc2O[C@@H](C)CCCCO[C@H]1CN(C)Cc1ccccc1 returned E-selectin induc 0.
CCCN1[C@@H]2c3ccc(-c4ccncc4)c(=O)n3C[C@H]1[C@H](CO)[C@H]2C(=O)N1CCCCC1 was read as SIRT5 inh -3, DENV2 CPE 20 and E-selectin induc 0.
For C[C@H](CO)N1C[C@H](C)[C@@H](CN(C)S(=O)(=O)c2ccc(F)cc2)OCCCC[C@H](C)Oc2ccc(NC(=O)Nc3ccc(C(F)(F)F)cc3)cc2C1=O the results were SIRT5 inh 6 and DENV2 CPE 7.
`COc1ccc(NC(=O)Nc2ccc3c(c2)C(=O)N([C@@H](C)CO)C[C@@H](C)[C@@H](CN(C)S(=O)(=O)c2ccc(F)cc2)OCCCC[C@H](C)O3)cc1` gave SIRT5 inh 6 and DENV2 CPE 1.
C[C@@H]1CCCCO[C@@H](CN(C)Cc2ccc(C(F)(F)F)cc2)[C@H](C)CN([C@H](C)CO)C(=O)c2cc(NC(=O)Nc3ccc(F)cc3)ccc2O1 was read as SIRT5 inh 0 and DENV2 CPE 3.
`C[C@@H]1CN([C@H](C)CO)C(=O)c2cc(NC(=O)Nc3ccccc3)ccc2O[C@H]1CN(C)C(=O)NC1CCCCC1` gave SIRT5 inh -2, DENV2 CPE 11 and E-selectin induc 6.
`COC(=O)C1=C[C@@H](C(=O)OC)[C@@H]2C3=C(C(=O)[C@@]2(C)NC(=O)c2ccccc2)[C@H](C)n2c(=O)n(C)c(=O)n2[C@@H]3C1` gave SIRT5 inh 1, DENV2 CPE 0 and E-selectin induc 0.
Screening C[C@@H]1CN([C@H](C)CO)C(=O)c2cc(NC(=O)CCC(F)(F)F)ccc2O[C@@H]1CN(C)Cc1ccc(C(F)(F)F)cc1 returned SIRT5 inh 10, DENV2 CPE 2 and E-selectin induc 52*.
`C[C@H]1CCCCO[C@H](CN(C)C(=O)C2CCCCC2)[C@@H](C)CN([C@@H](C)CO)C(=O)c2cc(NC(=O)NC3CCCCC3)ccc2O1` gave SIRT5 inh 16*!, DENV2 CPE 4 and E-selectin induc 0.
CCN1C(=O)[C@H]2[C@@H](c3ccccc3)N[C@]3(CCCN(Cc4ccccc4)C3=O)[C@H]2C1=O was read as SIRT5 inh 24*, DENV2 CPE -2 and E-selectin induc 0.
`COCC(=O)Nc1ccc2c(c1)C(=O)N(C)[C@@H]1CC[C@@H](CC(=O)NCC(F)(F)F)O[C@@H]1CO2` gave SIRT5 inh -4, DENV2 CPE 81* and E-selectin induc 0.
`CC(C)NC(=O)N1[C@H](CO)[C@H](c2ccc(-c3ccc(F)cc3)cc2)[C@@H]1C#N` gave SIRT5 inh -3, DENV2 CPE 35* and E-selectin induc 0.
O=C(C1CCCC1)N1CC(=O)N2[C@H](CO)[C@H](c3ccc(-c4cccnc4)cc3)[C@H]2C1 was read as SIRT5 inh 3, DENV2 CPE 11 and E-selectin induc -1.
Screening CN1[C@@H]2c3ccc(-c4cccc(F)c4)c(=O)n3C[C@H]1[C@H](CO)[C@H]2C(=O)N1CCCCC1 returned SIRT5 inh -11, DENV2 CPE -3 and E-selectin induc 0.
`C[C@@H]1CN([C@H](C)CO)C(=O)c2cc(NC(=O)Cn3cnnn3)ccc2O[C@@H]1CN(C)C(=O)Nc1ccc(C(F)(F)F)cc1` gave SIRT5 inh 4, DENV2 CPE 59* and E-selectin induc -2.
CN(CC(=O)Nc1ccccc1Cl)C(=O)COC(=O)c1cccs1 was read as SIRT5 inh 3 and DENV2 CPE 57*.
`COCC(=O)Nc1ccc2c(c1)C(=O)N(C)C[C@H](OC)[C@H](C)CN(C(=O)C1CCCC1)[C@H](C)CO2` gave SIRT5 inh 11, DENV2 CPE -3 and E-selectin induc 0.
For COc1ccc(NC(=O)N(C)C[C@@H]2Oc3c(NS(=O)(=O)c4ccc(OC)cc4)cccc3C(=O)N([C@@H](C)CO)C[C@@H]2C)cc1 the results were SIRT5 inh 1, DENV2 CPE 7 and E-selectin induc 0.
Screening CCCN(C)C[C@H]1OCCCC[C@H](C)Oc2ccc(NS(=O)(=O)c3ccc(F)cc3)cc2C(=O)N([C@H](C)CO)C[C@H]1C returned SIRT5 inh 0, DENV2 CPE -6 and E-selectin induc 1.
`C[C@@H]1CCCCO[C@@H](CN(C)C(=O)Nc2ccc3c(c2)OCO3)[C@@H](C)CN([C@H](C)CO)C(=O)c2cc(NC(=O)CCCCCC(=O)Nc3ccccc3N)ccc2O1` gave DENV2 CPE 3 and E-selectin induc 0.
`O=C(Nc1ccc(C(F)(F)F)cc1)N[C@@H]1CC[C@H](CCn2cc(C3(O)CCCC3)nn2)O[C@@H]1CO` gave SIRT5 inh 18*, DENV2 CPE -2 and E-selectin induc 2.
For CCN1CCN(C(=O)CN(CC)S(=O)(=O)c2ccc3ccccc3c2)CC1 the results were SIRT5 inh 23* and DENV2 CPE -4.
For COc1ccc(C(=O)NCC(=O)OCc2ccccc2F)cc1 the results were SIRT5 inh 32*, DENV2 CPE 3 and E-selectin induc 0.
`c1ccc(CCn2nnc3ccccc32)cc1` gave SIRT5 inh 20* and DENV2 CPE -1.
CNC[C@H]1Oc2ccc(NS(=O)(=O)c3ccc(Cl)cc3)cc2C(=O)N([C@H](C)CO)C[C@H]1C was read as SIRT5 inh 1 and DENV2 CPE 28*.
`Cc1cc(C)cc(OCC(=O)OC/C(O)=C(\C#N)c2nc3ccccc3[nH]2)c1` gave E-selectin induc 0.
Cc1cc(NC(=O)CCC(=O)N(Cc2ccc(F)cc2)C(C(=O)NC2CCCC2)c2ccco2)no1 (centres undefined) was read as SIRT5 inh -3 and DENV2 CPE -6.
`O=C(C[C@H]1C[C@@H]2c3cc(NS(=O)(=O)c4ccc(F)cc4)ccc3O[C@@H]2[C@H](CO)O1)NCc1ccc(-c2ccccc2)cc1` gave SIRT5 inh inconclusive, DENV2 CPE 0 and E-selectin induc 0.
For Cc1ccc(-c2ccc3c(c2)O[C@@H](CN(C)Cc2ccccn2)[C@H](C)CN([C@@H](C)CO)S3(=O)=O)cc1 the results were SIRT5 inh 19*, DENV2 CPE 10 and E-selectin induc 0.
COc1ccc(S(=O)(=O)Nc2ccc3c(c2)C(=O)N([C@@H](C)CO)C[C@@H](C)[C@@H](CN(C)C(=O)Nc2ccc4c(c2)OCO4)OCCCC[C@H](C)O3)cc1 was read as SIRT5 inh 3, DENV2 CPE 10 and E-selectin induc 0.
For C[C@@H]1CN([C@H](C)CO)C(=O)c2cc(NC(=O)c3ccccc3)ccc2O[C@@H](C)CCCCO[C@H]1CN(C)Cc1ccc(C(=O)O)cc1 the results were SIRT5 inh -3, DENV2 CPE 11 and E-selectin induc 0.
For COc1ccc2c3c(n(C)c2c1)[C@H](CO)N(C(=O)NC(C)C)CC31CCN(CC2CCCCC2)CC1 the results were DENV2 CPE 7 and E-selectin induc 1.
